Test results from ChEMBL document CHEMBL3826882, “Discovery of 1-((2R,4aR,6R,7R,7aR)-2-Isopropoxy-2-oxidodihydro-4H,6H-spiro[furo[3,2-d][1,3,2]dioxaphosphinine-7,2'-oxetan]-6-yl)pyrimidine-2,4(1H,3H)-dione (JNJ-54257099), a 3'-5'-Cyclic Phosphate Ester Prodrug of 2'-Deoxy-2'-Spirooxetane Uridine Triphosphate Useful for HCV Inhibition” (J Med Chem, 2016).

How the values were obtained:
Hepatocyte [1] = test: Stability in mouse primary hepatocyte supernatant assessed as parent compound level at 2 uM after 4 to 24 hrs using radiolabeled compound by HPLC analysis; assay type: ADME, cell-based; conditions: hepatocytes
Hepatocyte [2] = test: Prodrug conversion in rat primary hepatocytes assessed as 2'-deoxy-2'-spirooxetane uridine triphosphate level per million cells at 62.5 uM after 24 hrs using radiolabelled compound by LC-MS/MS analysis; assay type: ADME, cell-based
Procedure, shortened: (§1)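 Study A: fresh primary hepatocyte cultures from mouse, rat, dog and human incubated with tritiated prodrug at 2 or 62.5 µM for 4 or 24 h. Triphosphate in cell lysates reported as pmol/million hepatocytes. Duplicate or single measurements.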

[3] = Stability in dog primary hepatocytes assessed as parent compound level at 2 to 62.5 uM after 4 hrs using radiolabeled compound by LC-MS/MS analysis; assay type: ADME, cell-based, Canis lupus familiaris, Hepatocyte
Procedure, shortened: (§2)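 Fresh primary hepatocyte cultures incubated with tritiated prodrug (5'-[3H]) at 2 and 62.5 µM for 4 and 24 h. Supernatants taken after protein precipitation and profiled by HPLC with radioactivity detection. Cell lysates profiled for metabolites by radio-LC. Cyclic monophosphate also measured by LC/MS/MS.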

[4] = Drug metabolism in dog primary hepatocytes assessed as 1-[(4aR,6R,7R,7aR)-2-hydroxy-2-oxidodihydro-4H-spiro[furo[3,2-d][1,3,2]dioxaphosphinine-7,2'-oxetan]-6-yl]pyrimidine-2,4(1H,3H)-dione formation at 2 to 62.5 uM after 4 hrs using radiolabelled compound by LC-MS/MS analysis; assay type: ADME, cell-based, Canis lupus familiaris, Hepatocyte
Procedure, shortened: (§3)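 Study A: primary cultured hepatocytes (mouse, rat, dog, human) incubated with 2 or 62.5 µM 5'-[3H]-labelled prodrug for 4 and 24 h. Cell lysates were analysed for triphosphate. Supernatants were protein-precipitated and profiled by HPLC with radioactivity detection. Cyclic monophosphate was also assessed by LC/MS/MS.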

Hepatocyte [5] = test: Drug metabolism in mouse primary hepatocyte supernatant assessed as 1-[(4aR,6R,7R,7aR)-2-hydroxy-2-oxidodihydro-4H-spiro[furo[3,2-d][1,3,2]dioxaphosphinine-7,2'-oxetan]-6-yl]pyrimidine-2,4(1H,3H)-dione formation at 2 to 62.5 uM after 4 to 24 hrs using radiolabelled compound by HPLC analysis; assay type: ADME, cell-based; conditions: hepatocytes; procedure, shortened: as §2
Hepatocyte [6] = test: Drug metabolism in rat primary hepatocytes assessed as 1-[(4aR,6R,7R,7aR)-2-hydroxy-2-oxidodihydro-4H-spiro[furo[3,2-d][1,3,2]dioxaphosphinine-7,2'-oxetan]-6-yl]pyrimidine-2,4(1H,3H)-dione formation at 2 to 62.5 uM after 24 hrs using radiolabelled compound by LC-MS/MS analysis; assay type: ADME, cell-based; procedure, shortened: as §2
Hepatocyte [7] = test: Prodrug conversion in mouse primary hepatocytes assessed as 2'-deoxy-2'-spirooxetane uridine triphosphate level per million cells at 2 uM after 24 hrs using radiolabelled compound by LC-MS/MS analysis; assay type: ADME, cell-based; procedure, shortened: as §1
[8] = Drug metabolism in dog primary hepatocyte supernatant assessed as 1-((4R,5R,7R,8R)-8-hydroxy-7-(hydroxymethyl)-1,6-dioxaspiro[3.4]octan-5-yl)pyrimidine-2,4(1H,3H)-dione formation at 2 to 62.5 uM after 4 to 24 hrs using radiolabeled compound by HPLC analysis; assay type: ADME, cell-based, Canis lupus familiaris; conditions: hepatocytes; procedure, shortened: as §3
[9] = AUC (0 to infinity) in rat plasma at 50 mg/kg, po; assay type: ADME, organism-based; set-up: dose 50 mg/kg, time infinity, route oral
Procedure, shortened: (§4)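 Oral dose 50 mg/kg, formulated in 20% HP-β-cyclodextrin. Prodrug and triphosphate were measured in plasma and liver (ng/mL or ng/g). Parameters derived were Cmax, tmax, AUC0-last, AUC0-inf and t1/2. Some prodrug data come from two independent studies.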

Liver [10] = test: AUC (0 to infinity) in mouse liver at 50 mg/kg, po; assay type: ADME, organism-based; set-up: dose 50 mg/kg, route oral, time infinity; conditions: in vivo; procedure, shortened: as §4
[11] = Half life in mouse plasma at 50 mg/kg, po; assay type: ADME, organism-based
Procedure, shortened: (§5)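 Single oral dose of 50 mg/kg in 20% HP-β-cyclodextrin. Prodrug and triphosphate measured in plasma and liver over time (tlast 6–30 h). Half-life, Cmax, tmax and AUC0-last derived; liver/plasma ratio taken from AUC0-last. Prodrug data pooled from two independent studies.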

Liver [12] = test: Cmax in dog liver assessed as 2'-deoxy-2'-spirooxetane uridine triphosphate at 50 mg/kg, po; assay type: ADME, organism-based, Canis lupus familiaris; set-up: dose 50 mg/kg, route oral; conditions: in vivo
[13] = Cytotoxicity against human HuH7-CMV-Luc cells assessed as reduction in cell proliferation after 3 days by 5-bromo-2'-deoxyuridine incorporation assay; assay type: cell-based, Huh-7
Procedure, shortened: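 Huh7 cells at 1,500 cells/well, five serial compound dilutions in triplicate, 3 days of incubation. Proliferation was quantified as BrdU incorporation into DNA by ELISA.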

[14] = Ratio of AUC (0 to last) in mouse liver to AUC (0 to last) in mouse plasma; assay type: ADME; procedure, shortened: as §5
Hepatocyte [15] = test: Drug metabolism in human hepatocytes assessed as ((4R,5R,7R,8R)-5-(2,4-dioxo-3,4-dihydropyrimidin-1(2H)-yl)-8-hydroxy-1,6-dioxaspiro[3.4]octan-7-yl)methyl dihydrogen phosphate formation in presence of pan-CYP inhibitor 1-ABT by LC-MS/MS analysis; assay type: ADME, cell-based
Liver [16] = test: AUC (0 to last) in dog liver assessed as 2'-deoxy-2'-spirooxetane uridine triphosphate at 50 mg/kg, po; assay type: ADME, organism-based, Canis lupus familiaris; conditions: in vivo; procedure, shortened: as §4
[17] = Tmax in rat liver at 50 mg/kg, po; assay type: ADME, organism-based
Procedure, shortened: (§6)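 Single oral dose of 50 mg/kg formulated in 20% HP-β-cyclodextrin. Prodrug and its triphosphate were measured in plasma and liver (ng/mL or ng/g) over time, and Cmax, tmax, AUC, tlast and t1/2 were derived. For some analytes, data from two independent studies are reported.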

Liver [18] = test: AUC (0 to last) in mouse liver at 50 mg/kg, po; assay type: ADME, organism-based; conditions: in vivo; procedure, shortened: as §4
Hepatocyte [19] = test: Prodrug conversion in human primary hepatocytes assessed as 2'-deoxy-2'-spirooxetane uridine triphosphate formation measured at 48 to 96 hrs by LC-MS/MS analysis; assay type: ADME, cell-based
Procedure, shortened: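 Hepatocyte primary cultures followed over time for triphosphate formation in cell lysates: rat and mouse up to 24 h, human up to 96 h.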

Liver [20] = test: AUC (0 to infinity) in mouse liver assessed as 2'-deoxy-2'-spirooxetane uridine triphosphate at 50 mg/kg, po; assay type: ADME, organism-based; set-up: dose 50 mg/kg, time infinity, route oral; conditions: in vivo; procedure, shortened: as §4
Hepatocyte [21] = test: Drug metabolism in human hepatocytes assessed as ((4R,5R,7R,8R)-5-(2,4-dioxo-3,4-dihydropyrimidin-1(2H)-yl)-8-hydroxy-1,6-dioxaspiro[3.4]octan-7-yl)methyl dihydrogen phosphate formation in presence of CYP3A4 inhibitor ritonavir by LC-MS/MS analysis; assay type: ADME, cell-based
Hepatocyte [22] = test: Prodrug conversion in human hepatocytes assessed as 2'-deoxy-2'-spirooxetane uridine triphosphate formation in presence of PDE4 inhibitor rolipram by LC-MS/MS analysis; assay type: ADME, cell-based
Hepatocyte [23] = test: Prodrug conversion in rat cryopreserved hepatocytes assessed as 2'-deoxy-2'-spirooxetane uridine triphosphate level per million cells at 10 uM after 24 hrs by LC-MS/MS analysis; assay type: ADME, cell-based
Procedure, shortened: (§7)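 Plated cryopreserved hepatocytes (study B) incubated with 10 µM unlabeled prodrug for 2, 8 or 24 h. Triphosphate measured in cell lysates and expressed as pmol/million hepatocytes. Quantification limit 2 ng/10^6 cells.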

Liver [24] = test: Tmax in mouse liver assessed as 2'-deoxy-2'-spirooxetane uridine triphosphate at 50 mg/kg, po; assay type: ADME, organism-based; conditions: in vivo; procedure, shortened: as §6
Mus musculus = test: Half life in homozygous cDNA-uPA chimeric SCID mouse bearing humanized hepatocytes infected with HCV assessed as 2'-deoxy-2'-spirooxetane uridine triphosphate at 50 to 200 mg/kg, po bid administered through gavage for 7 days; assay type: ADME, organism-based, Hepatocyte; conditions: 168 h
Hepatocyte [25] = test: Prodrug conversion in mouse cryopreserved hepatocytes assessed as 2'-deoxy-2'-spirooxetane uridine triphosphate level per million cells at 10 uM after 8 hrs by LC-MS/MS analysis; assay type: ADME, cell-based; procedure, shortened: as §7

SMILES: [3H]C1O[P@](=O)(OC(C)C)O[C@@H]2[C@@H]1O[C@@H](n1ccc(=O)[nH]c1=O)[C@@]21CCO1 (stereo partly specified)
- Stability (Hepatocyte [1]): Stable
- Drug metabolism (Hepatocyte [2]): 0.39 pmol
- Stability [3]: Stable
- Drug metabolism [4]: metabolite_detected
- Drug metabolism (Hepatocyte [5]): metabolite_detected
- Drug metabolism (Hepatocyte [6]): metabolite_detected
- Drug metabolism (Hepatocyte [7]): 0.049 pmol
- Drug metabolism [8]: metabolite_detected

SMILES: CC(C)O[P@@]1(=O)OC[C@H]2O[C@@H](n3ccc(=O)[nH]c3=O)[C@@]3(CCO3)[C@@H]2O1
- AUC(0-inf) [9]: 7440 ng·h/mL
- AUC (Liver [10]): 1706 ng·h/g
- half-life [11]: 4.4 h
- Cmax (Liver [12]): 46600 ng/g
- CC50 at 72 h [13]: > 100 µM
- Kp [14]: 0.57
- Drug metabolism (Hepatocyte [15]): metabolite_notdetected
- AUClast (Liver [16]): 223803 ng·h/g
- Tmax [17]: 1 h
- AUClast (Liver [18]): 1456 ng·h/g
- Drug metabolism (Hepatocyte [19]): metabolite_detected
- AUC (Liver [20]): 129396 ng·h/g
- Drug metabolism (Hepatocyte [21]): metabolite_notdetected
- Drug metabolism (Hepatocyte [22]): metabolite_notdetected
- Drug metabolism (Hepatocyte [23]): 0.231 pmol
- Tmax (Liver [24]): 2 h
- t1/2 (Mus musculus): 3.9 h
- Drug metabolism (Hepatocyte [25]): 0.95 pmol
